Measurements published in ChEMBL document CHEMBL2176966, “Discovery of 6,7-dihydro-5H-pyrrolo[2,3-a]pyrimidines as orally available G protein-coupled receptor 119 agonists” (J Med Chem, 2012).
Activity calls are given as the source filed them. No cut-off for these calls is given here.

Key:
Mus musculus [1] = test: Toxicity in C57BL/6 mouse assessed as effect on food intake at 10 mg/kg, po measured up to 24 hrs; assay type: organism-based; design: dose 10 mg/kg, route oral; conditions: in vivo
Method in brief: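 Individually housed male C57BL/6 mice were fasted overnight and given 10 mg/kg. Normal-chow hoppers were weighed and returned. Hopper weights were recorded at 1, 2, 4, 6 and 24 h post-dose and compared with vehicle-treated mice.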

Rattus norvegicus [2] = test: Increase of C-peptide level in Wistar rat at 10 mg/kg, po after 10 to 90 mins; assay type: functional, organism-based; design: dose 10 mg/kg
Method in brief: (§1)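 Male Wistar rats (300–350 g) with jugular and femoral vein catheters, one week post-surgery, fasted overnight. Randomized to vehicle (n = 19) or oral compound (n = 8). About 90 min after gavage, a hyperglycemic clamp was started: a glucose bolus into the femoral vein, then variable-rate infusion holding glucose at 190–210 mg/dL. Serum C-peptide was measured by RIA, first phase 0–5 min and second phase 10–90 min.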

Mus musculus [3] = test: Increase in GLP-1 level in GPR119 knockout mouse at 30 mg/kg, po after 60 mins by electrochemiluminescence assay; assay type: functional, organism-based; design: dose 30 mg/kg
Method in brief: (§2)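 Wild-type and GPR119 knockout mice, fasted overnight, received vehicle (0.5% HPMC/0.1% Tween80) or 30 mg/kg by oral gavage at 10 mL/kg. At 60 min, blood was taken by cardiac puncture under isoflurane into chilled K2-EDTA tubes with DPP-4 inhibitor and aprotinin (250 KIU/mL). Plasma was spun at 4 °C and stored at −80 °C. Total GLP-1 was measured by electrochemiluminescence immunoassay; n = 10.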

[4] = Oral bioavailability in rat at 30 mg/kg; assay type: ADME, organism-based; conditions: in vivo
[5] = Cmax in rat at 30 mg/kg; assay type: ADME, organism-based; design: dose 30 mg/kg; conditions: in vivo
[6] = Ratio of drug level brain to plasma in rat at 30 mg/kg; assay type: ADME, organism-based; design: dose 30 mg/kg; conditions: read-out: BPR
Mus musculus [7] = test: Increase in GLP-1 level in GPR119 transgenic wild type mouse at 30 mg/kg, po after 60 mins by electrochemiluminescence assay relative to control; assay type: functional; method in brief: as §2
[8] = Induction of GLP1 secretion in mouse GLUTag cells after 2 hrs; assay type: functional, cell-based
Method in brief: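 GLUTag cells were grown to 80% confluence on Matrigel-coated plates in DMEM with 2 mM L-glutamine and 10% FBS. They were preincubated 30 min in Krebs-Ringer buffer (10 mM D-glucose, 0.1% BSA, DPP-IV inhibitor). Compound was then added at varying concentrations in the same buffer for 2 h at 37 °C, 5% CO2. Cleared supernatant was assayed for amidated (active) GLP-1 by sandwich electrochemiluminescence immunoassay.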

Rattus norvegicus [9] = test: Increase of C-peptide level in Wistar rat at 10 mg/kg, po up to 5 mins; assay type: functional, organism-based; design: dose 10 mg/kg; method in brief: as §1
Mus musculus [10] = test: Increase in glucagon level in GPR119 knockout mouse at 30 mg/kg, po after 60 mins; assay type: functional, organism-based; design: dose 30 mg/kg
Method in brief: (§3)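 Wild-type and GPR119 knockout mice, fasted overnight, were dosed by oral gavage (30 mg/kg, 10 mL/kg, 0.5% HPMC/0.1% Tween80 vehicle). Plasma was obtained from cardiac blood at 60 min in chilled K2-EDTA containing DPP-4 inhibitor and aprotinin, then stored at −80 °C. Hormone levels were compared with vehicle; n = 8–10.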

Mus musculus [11] = test: Increase in PYY level in GPR119 transgenic wild type mouse at 30 mg/kg, po after 60 mins relative to control; assay type: functional; method in brief: as §3

bioavailability [4]: 66%
Cmax [5]: 9 µM
Kp [6]: 0.7
EC50 [8]: 0.02 µM
SMILES: CC(C)OC(=O)N1CCC(Oc2ncnc3c2CCN3c2ccc(S(C)(=O)=O)cc2F)CC1
Activity (Mus musculus [1]): Non-toxic
Activity (Rattus norvegicus [2]): Active
Activity (Mus musculus [3]): inactive
fold change (FC) (Mus musculus [7]): 4
Activity (Rattus norvegicus [9]): Active
Activity (Mus musculus [10]): inactive
fold change (FC) (Mus musculus [11]): 3
